Experimental data from BindingDB's records for doi:10.1021/ml1001807 (2011).

Tests used:
[1] = target: Tyrosine-protein kinase receptor UFO (Homo sapiens, UniProt P30530); assay: Inhibition of Axl by TR-FRET based LanthaScreen assay
Summary of the method: (§1)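 TR-FRET LanthaScreen kinase assay with phosphorylation of a substrate; FGFR3 used as the K651E mutant. IC50 derived from two independent experiments; for some compounds, ALK and cKIT values are averages ± SDs of three independent experiments.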

[2] = target: Mitogen-activated protein kinase 14 (Homo sapiens, UniProt Q16539); assay: Inhibition of p38alpha by Caliper mobility shift assay
Summary of the method: (§2)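 Caliper microfluidic mobility shift readout of substrate phosphorylation, run per the group's earlier kinase protocol. IC50 taken from two independent experiments.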

[3] = target: Rho-associated protein kinase 2 (Homo sapiens, UniProt O75116); assay: Inhibition of ROCK2 by Caliper mobility shift assay
Summary of the method: (§3)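 Caliper mobility shift kinase assay with phosphorylation of a substrate; IC50 derived from two independent experiments.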

[4] = target: Hepatocyte growth factor receptor (Homo sapiens, UniProt P08581); assay: Inhibition of HGFR by TR-FRET based LanthaScreen assay
Summary of the method: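 LanthaScreen TR-FRET kinase format, run per the group's earlier protocol. IC50 from two independent experiments; for some compounds, PDGFRα and VEGFR2 values are means ± SD of three independent runs. The FGFR3 used was the K651E mutant.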

[5] = target: Tyrosine-protein kinase JAK1 (Homo sapiens, UniProt P23458); assay: Inhibition of JAK1 by TR-FRET based LanthaScreen assay
[6] = target: Insulin-like growth factor 1 receptor (Homo sapiens, UniProt P08069); assay: Inhibition of IGF1R by TR-FRET based LanthaScreen assay; summary of the method: as §1
[7] = target: 3-phosphoinositide-dependent protein kinase 1 (Homo sapiens) (UniProt O15530); assay: Inhibition of PDK1 by Caliper mobility shift assay
[8] = target: Cyclin-dependent kinase 2 (Homo sapiens, UniProt P24941); assay: Inhibition of CDK2A by Caliper mobility shift assay; summary of the method: as §2
[9] = target: Serine/threonine-protein kinase N2 (Homo sapiens, UniProt Q16513); assay: Inhibition of PKN2 by Caliper mobility shift assay; summary of the method: as §3
Aurora kinase A = Aurora kinase A (Homo sapiens, UniProt O14965); assay: Inhibition of Aurora A kinase by Caliper mobility shift assay; summary of the method: as §3
[10] = target: Tyrosine-protein kinase JAK2 (Homo sapiens, UniProt O60674); assay: Inhibition of JAK2 by TR-FRET based LanthaScreen assay
[11] = target: Tyrosine-protein kinase ZAP-70 (Homo sapiens, UniProt P43403); assay: Inhibition of ZAP70 by TR-FRET based LanthaScreen assay; summary of the method: as §1
[12] = target: Fibroblast growth factor receptor 3 (Homo sapiens, UniProt P22607); assay: Inhibition of FGFR3 by TR-FRET based LanthaScreen assay; summary of the method: as §1
[13] = target: Tyrosine-protein kinase JAK3 (Homo sapiens, UniProt P52333); assay: Inhibition of JAK3 by Caliper mobility shift assay; summary of the method: as §3
[14] = target: ALK tyrosine kinase receptor (Homo sapiens, UniProt Q9UM73); assay: Inhibition of ALK by TR-FRET based LanthaScreen assay; summary of the method: as §1
Ephrin type-B receptor 4 = Ephrin type-B receptor 4 (Homo sapiens, UniProt P54760); assay: Inhibition of EPHB4 by TR-FRET based LanthaScreen assay; summary of the method: as §1
[15] = target: cAMP-dependent protein kinase catalytic subunit alpha (Homo sapiens, UniProt P17612); assay: Inhibition of PKAalpha by Caliper mobility shift assay
[16] = target: Receptor tyrosine-protein kinase erbB-2 (Homo sapiens, UniProt P04626); assay: Inhibition of HER2 by TR-FRET based LanthaScreen assay; summary of the method: as §1
Insulin receptor = Insulin receptor (Homo sapiens, UniProt P06213); assay: Inhibition of INSR by TR-FRET based LanthaScreen assay; summary of the method: as §1
Ephrin type-A receptor 4 = Ephrin type-A receptor 4 (Homo sapiens, UniProt P54764); assay: Inhibition of EPHA4 by TR-FRET based LanthaScreen assay; summary of the method: as §1
[17] = target: Proto-oncogene tyrosine-protein kinase receptor Ret (Homo sapiens, UniProt P07949); assay: Inhibition of RET by TR-FRET based LanthaScreen assay; summary of the method: as §1
[18] = target: Serine/threonine-protein kinase N1 (Homo sapiens, UniProt Q16512); assay: Inhibition of PKN1 by Caliper mobility shift assay; summary of the method: as §3
[19] = target: Glycogen synthase kinase-3 beta (Homo sapiens, UniProt P49841); assay: Inhibition of GSK3-beta by TR-FRET based LanthaScreen assay; summary of the method: as §1

ALK tyrosine kinase receptor, sequence (Q9UM73 whole entry): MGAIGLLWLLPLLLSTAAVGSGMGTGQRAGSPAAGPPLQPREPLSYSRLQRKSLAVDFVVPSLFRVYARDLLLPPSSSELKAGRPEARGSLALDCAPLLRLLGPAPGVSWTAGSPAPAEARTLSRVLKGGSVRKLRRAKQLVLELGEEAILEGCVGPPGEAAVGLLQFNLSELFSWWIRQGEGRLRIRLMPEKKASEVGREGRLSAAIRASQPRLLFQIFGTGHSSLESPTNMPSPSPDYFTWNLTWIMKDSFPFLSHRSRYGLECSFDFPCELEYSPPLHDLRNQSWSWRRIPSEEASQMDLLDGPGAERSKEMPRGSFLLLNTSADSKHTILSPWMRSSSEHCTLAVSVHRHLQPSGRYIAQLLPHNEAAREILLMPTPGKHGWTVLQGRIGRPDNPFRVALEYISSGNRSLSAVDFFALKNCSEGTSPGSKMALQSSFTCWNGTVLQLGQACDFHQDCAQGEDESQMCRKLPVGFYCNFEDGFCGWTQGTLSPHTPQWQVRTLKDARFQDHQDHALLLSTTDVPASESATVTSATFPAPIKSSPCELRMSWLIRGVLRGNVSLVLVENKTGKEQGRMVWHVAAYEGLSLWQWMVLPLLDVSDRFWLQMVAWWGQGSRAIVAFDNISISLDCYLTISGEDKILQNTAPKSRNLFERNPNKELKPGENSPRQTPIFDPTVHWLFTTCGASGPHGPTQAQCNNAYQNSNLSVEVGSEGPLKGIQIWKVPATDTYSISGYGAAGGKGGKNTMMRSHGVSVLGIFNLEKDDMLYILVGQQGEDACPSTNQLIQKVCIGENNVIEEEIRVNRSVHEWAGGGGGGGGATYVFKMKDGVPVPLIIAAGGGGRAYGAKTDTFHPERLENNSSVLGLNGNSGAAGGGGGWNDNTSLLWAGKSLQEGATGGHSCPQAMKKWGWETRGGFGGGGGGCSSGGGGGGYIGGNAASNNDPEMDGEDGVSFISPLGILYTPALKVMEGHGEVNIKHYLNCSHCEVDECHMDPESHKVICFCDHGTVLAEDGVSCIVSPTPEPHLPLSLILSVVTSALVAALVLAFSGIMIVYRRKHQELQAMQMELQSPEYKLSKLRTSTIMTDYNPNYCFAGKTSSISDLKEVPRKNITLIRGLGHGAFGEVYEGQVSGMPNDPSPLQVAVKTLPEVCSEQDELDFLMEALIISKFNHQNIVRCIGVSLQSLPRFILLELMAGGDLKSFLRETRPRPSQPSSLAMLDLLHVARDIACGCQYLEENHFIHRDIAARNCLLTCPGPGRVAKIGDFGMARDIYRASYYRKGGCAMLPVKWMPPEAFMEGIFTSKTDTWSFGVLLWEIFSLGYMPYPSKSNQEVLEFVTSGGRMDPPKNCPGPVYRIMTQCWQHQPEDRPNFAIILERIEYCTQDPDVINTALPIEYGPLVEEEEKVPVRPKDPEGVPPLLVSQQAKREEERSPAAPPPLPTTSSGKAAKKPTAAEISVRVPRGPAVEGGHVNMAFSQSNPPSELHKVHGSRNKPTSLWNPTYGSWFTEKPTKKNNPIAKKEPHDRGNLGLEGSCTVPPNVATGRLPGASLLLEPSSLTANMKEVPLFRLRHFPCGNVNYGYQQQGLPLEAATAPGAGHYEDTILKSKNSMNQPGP
Receptor tyrosine-protein kinase erbB-2, sequence (P04626 whole entry): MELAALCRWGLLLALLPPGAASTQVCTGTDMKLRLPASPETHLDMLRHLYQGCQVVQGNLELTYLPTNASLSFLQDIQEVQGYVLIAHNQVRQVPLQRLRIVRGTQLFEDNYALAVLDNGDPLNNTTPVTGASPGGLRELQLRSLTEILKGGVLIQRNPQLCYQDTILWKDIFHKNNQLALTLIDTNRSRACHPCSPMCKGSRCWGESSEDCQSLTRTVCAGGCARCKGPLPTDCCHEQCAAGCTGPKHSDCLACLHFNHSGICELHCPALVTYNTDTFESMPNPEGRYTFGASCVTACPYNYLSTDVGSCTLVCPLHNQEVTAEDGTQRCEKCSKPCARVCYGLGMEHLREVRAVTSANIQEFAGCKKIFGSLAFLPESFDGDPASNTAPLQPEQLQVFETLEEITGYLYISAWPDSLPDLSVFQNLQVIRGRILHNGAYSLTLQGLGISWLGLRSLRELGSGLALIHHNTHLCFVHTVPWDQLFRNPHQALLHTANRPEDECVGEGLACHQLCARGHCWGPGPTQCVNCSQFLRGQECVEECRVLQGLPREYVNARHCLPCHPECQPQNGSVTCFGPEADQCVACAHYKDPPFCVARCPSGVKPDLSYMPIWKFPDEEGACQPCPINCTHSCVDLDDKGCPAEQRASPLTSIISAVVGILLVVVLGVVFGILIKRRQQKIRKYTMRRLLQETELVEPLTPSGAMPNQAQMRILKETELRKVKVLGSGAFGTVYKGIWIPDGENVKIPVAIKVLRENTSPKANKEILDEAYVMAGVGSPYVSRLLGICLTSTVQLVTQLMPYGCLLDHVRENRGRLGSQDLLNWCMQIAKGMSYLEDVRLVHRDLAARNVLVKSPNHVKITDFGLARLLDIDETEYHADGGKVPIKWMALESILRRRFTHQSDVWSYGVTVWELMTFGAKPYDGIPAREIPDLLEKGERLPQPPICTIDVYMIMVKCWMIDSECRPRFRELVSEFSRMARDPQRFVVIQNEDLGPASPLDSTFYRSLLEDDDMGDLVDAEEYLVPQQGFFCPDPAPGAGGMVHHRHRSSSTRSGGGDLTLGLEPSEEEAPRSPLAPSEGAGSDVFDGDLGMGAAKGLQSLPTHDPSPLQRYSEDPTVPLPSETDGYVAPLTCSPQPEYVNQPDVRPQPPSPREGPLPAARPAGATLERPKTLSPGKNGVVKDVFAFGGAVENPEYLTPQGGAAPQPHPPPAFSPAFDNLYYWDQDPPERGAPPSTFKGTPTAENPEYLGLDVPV
Tyrosine-protein kinase JAK2, sequence (O60674 whole entry): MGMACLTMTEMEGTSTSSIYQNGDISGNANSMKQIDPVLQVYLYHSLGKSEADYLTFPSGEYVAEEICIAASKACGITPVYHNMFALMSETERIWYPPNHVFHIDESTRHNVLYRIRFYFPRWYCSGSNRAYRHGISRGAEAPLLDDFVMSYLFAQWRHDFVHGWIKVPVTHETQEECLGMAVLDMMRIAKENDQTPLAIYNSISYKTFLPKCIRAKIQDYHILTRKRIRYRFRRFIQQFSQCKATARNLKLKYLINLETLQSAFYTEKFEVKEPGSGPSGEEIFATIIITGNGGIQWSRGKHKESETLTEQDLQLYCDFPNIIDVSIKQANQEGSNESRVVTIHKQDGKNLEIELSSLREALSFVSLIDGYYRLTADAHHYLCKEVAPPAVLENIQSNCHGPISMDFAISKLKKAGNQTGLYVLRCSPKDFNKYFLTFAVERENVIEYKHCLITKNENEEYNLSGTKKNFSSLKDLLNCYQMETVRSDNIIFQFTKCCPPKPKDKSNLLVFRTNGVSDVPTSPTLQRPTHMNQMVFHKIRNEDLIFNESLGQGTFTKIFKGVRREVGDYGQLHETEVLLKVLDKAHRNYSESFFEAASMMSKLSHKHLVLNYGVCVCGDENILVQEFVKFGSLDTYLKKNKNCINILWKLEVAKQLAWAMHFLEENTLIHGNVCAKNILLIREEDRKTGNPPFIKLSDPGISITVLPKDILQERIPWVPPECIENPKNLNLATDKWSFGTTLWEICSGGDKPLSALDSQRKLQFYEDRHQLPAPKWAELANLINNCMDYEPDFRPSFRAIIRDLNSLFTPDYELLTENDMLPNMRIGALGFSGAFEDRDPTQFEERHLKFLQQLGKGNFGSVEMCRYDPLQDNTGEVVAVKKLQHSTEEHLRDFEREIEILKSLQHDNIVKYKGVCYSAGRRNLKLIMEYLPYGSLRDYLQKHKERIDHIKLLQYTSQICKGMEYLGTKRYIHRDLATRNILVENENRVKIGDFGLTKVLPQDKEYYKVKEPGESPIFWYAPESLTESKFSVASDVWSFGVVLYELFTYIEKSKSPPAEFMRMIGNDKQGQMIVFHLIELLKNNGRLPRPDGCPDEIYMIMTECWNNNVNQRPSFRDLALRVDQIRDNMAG
Serine/threonine-protein kinase N1, sequence (Q16512 whole entry): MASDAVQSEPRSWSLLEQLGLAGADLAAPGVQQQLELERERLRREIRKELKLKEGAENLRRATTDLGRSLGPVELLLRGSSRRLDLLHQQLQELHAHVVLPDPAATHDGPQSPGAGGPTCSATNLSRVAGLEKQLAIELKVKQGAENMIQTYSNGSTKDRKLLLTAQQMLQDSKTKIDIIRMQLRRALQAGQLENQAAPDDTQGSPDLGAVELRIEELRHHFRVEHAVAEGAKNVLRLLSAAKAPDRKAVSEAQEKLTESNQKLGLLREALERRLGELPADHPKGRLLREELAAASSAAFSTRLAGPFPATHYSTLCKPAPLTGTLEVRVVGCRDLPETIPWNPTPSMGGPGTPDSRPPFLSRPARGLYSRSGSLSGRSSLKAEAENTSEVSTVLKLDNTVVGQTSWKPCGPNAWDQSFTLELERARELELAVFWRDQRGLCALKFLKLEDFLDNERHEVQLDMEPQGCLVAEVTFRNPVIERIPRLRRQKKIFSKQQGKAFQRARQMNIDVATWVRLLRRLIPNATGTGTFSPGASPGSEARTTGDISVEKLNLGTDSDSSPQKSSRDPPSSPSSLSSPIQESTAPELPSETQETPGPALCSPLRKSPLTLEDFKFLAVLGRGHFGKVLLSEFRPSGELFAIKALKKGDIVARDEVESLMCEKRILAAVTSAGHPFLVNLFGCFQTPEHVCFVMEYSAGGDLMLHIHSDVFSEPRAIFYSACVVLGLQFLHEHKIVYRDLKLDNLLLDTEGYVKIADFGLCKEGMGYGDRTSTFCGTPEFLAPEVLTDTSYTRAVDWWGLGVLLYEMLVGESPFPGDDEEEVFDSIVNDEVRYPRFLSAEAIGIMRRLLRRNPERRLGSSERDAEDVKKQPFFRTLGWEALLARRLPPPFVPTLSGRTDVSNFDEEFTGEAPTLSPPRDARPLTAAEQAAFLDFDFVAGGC

COc1cc(O)c2c(c1)CCCC(=O)C(=O)C(O)CCC[C@H](C)OC2=O (stereo partly drawn) [L-783277]
IC50 [1]: > 10 µM | IC50 [2]: > 10 µM | IC50 [3]: > 10 µM | IC50 [4]: > 10 µM | IC50 [5]: > 10 µM | IC50 [6]: > 10 µM | IC50 [7]: > 10 µM | IC50 [8]: > 10 µM | IC50 [9]: > 10 µM | IC50 (Aurora kinase A): > 10 µM | IC50 [10]: > 10 µM | IC50 [11]: > 10 µM | IC50 [12]: > 10 µM | IC50 [13]: > 10 µM | IC50 [14]: 0.763 µM | IC50 (Ephrin type-B receptor 4): > 10 µM | IC50 [15]: > 10 µM | IC50 [16]: > 10 µM | IC50 (Insulin receptor): > 10 µM | IC50 (Ephrin type-A receptor 4): > 10 µM | IC50 [17]: > 10 µM | IC50 [18]: > 10 µM | IC50 [19]: > 10 µM
